Measured values: ChEMBL document CHEMBL3124772, “Design, synthesis, and evaluation of conformationally restricted acetanilides as potent and selective β3 adrenergic receptor agonists for the treatment of overactive bladder” (J Med Chem, 2014)

Experiments:
[1] = target: Beta-2 adrenergic receptor (Homo sapiens, UniProt P07550); assay: Displacement of [125I]-cyanopindolol from recombinant human beta-2 adrenergic receptor expressed in CHO cell membranes after 1 hr by scintillation counting analysis
Beta-2 adrenergic receptor, sequence (P07550 whole entry): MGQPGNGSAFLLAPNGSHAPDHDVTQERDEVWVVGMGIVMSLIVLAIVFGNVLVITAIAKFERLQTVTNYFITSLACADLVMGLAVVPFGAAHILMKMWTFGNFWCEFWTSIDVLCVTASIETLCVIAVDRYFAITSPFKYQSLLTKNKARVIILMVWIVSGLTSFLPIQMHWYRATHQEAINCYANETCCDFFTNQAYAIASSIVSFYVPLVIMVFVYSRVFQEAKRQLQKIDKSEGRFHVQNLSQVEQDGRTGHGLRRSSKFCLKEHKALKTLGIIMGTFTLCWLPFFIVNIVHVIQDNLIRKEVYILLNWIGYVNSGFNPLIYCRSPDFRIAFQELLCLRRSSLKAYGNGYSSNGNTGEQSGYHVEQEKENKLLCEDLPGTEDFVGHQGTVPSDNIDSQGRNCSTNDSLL

[2] = target: T1, Beta-3 adrenergic receptor (Homo sapiens, UniProt P13945); assay: Agonist activity at human beta-3 adrenergic receptor expressed in CHO cells assessed as increase in intracellular cAMP accumulation at 10^-10 to 10^-5 M after 30 mins by time-resolved fluorescence assay relative to R-(-)isoproterenol; format: functional, cell-based
Method in brief: (§1)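 CHO cells stably transfected with cloned β3-AR, harvested after 3 days subculture with enzyme-free dissociation, 6000 cells in HBSS with 5 mM HEPES, 0.1% BSA and 0.6 mM IBMX. Ligand at 10⁻¹⁰ to 10⁻⁵ M final, 30 min room temperature with labeled cAMP antibody; LANCE TR-FRET read after 1 h detection, cAMP from standard curve.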
Target sequence in this assay (P13945 whole entry, looked up): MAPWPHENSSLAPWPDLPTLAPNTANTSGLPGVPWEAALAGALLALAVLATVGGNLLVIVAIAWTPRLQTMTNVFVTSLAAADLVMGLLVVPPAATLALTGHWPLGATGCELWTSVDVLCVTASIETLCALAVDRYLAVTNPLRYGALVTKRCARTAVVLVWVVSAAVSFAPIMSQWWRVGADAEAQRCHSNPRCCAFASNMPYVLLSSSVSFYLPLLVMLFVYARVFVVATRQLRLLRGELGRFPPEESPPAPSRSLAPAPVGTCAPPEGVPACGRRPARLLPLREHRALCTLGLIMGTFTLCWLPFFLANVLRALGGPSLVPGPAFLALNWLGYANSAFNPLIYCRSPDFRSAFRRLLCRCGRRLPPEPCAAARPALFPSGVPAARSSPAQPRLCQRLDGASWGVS

[3] = Plasma clearance in Sprague-Dawley rat at 1 mg/kg, iv and 2 mg/kg, po; format: ADME, organism-based
Plasma = assay: (§2) Fraction unbound in Sprague-Dawley rat plasma at 1 mg/kg, iv and 2 mg/kg, po; format: ADME, organism-based; conditions: in vivo, BLD = below limit of detection
[4] = Half life in Sprague-Dawley rat at 1 mg/kg, iv and 2 mg/kg, po; format: ADME, organism-based; conditions: in vivo
[5] = Intrinsic clearance in rat liver microsomes; format: ADME; conditions: read-out: CLH
[6] = target: T1, Beta-3 adrenergic receptor; assay: Agonist activity at human beta-3 adrenergic receptor expressed in CHO cells assessed as increase in intracellular cAMP accumulation after 30 mins by time-resolved fluorescence assay; format: functional, cell-based; method in brief: as §1
Target sequence in this assay (P13945 whole entry): as the sequence (P13945 whole entry, looked up) above

[7] = target: Beta-1 adrenergic receptor (Homo sapiens, UniProt P08588); assay: Displacement of [125I]-cyanopindolol from recombinant human beta-1 adrenergic receptor expressed in CHO cell membranes after 1 hr by scintillation counting analysis
Beta-1 adrenergic receptor, sequence (P08588 whole entry): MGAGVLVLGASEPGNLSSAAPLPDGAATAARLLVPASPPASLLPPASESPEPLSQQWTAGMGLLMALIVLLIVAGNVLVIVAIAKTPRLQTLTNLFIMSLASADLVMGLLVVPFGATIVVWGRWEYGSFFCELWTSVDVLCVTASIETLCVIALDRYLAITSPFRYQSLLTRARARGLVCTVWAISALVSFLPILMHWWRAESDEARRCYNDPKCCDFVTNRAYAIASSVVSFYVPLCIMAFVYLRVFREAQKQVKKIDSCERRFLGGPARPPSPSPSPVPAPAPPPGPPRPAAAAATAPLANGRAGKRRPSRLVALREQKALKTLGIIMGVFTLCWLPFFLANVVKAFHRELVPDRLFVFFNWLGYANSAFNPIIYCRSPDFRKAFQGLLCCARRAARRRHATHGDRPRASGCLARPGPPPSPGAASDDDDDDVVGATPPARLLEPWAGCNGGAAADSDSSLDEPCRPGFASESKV

[8] = Apparent permeability in MDCK2 cells; format: ADME, cell-based, Canis lupus familiaris, MDCK-II; conditions: dog, MDCK
[9] = Oral bioavailability in Sprague-Dawley rat at 2 mg/kg; format: ADME, organism-based; conditions: in vivo
[10] = target: Voltage-gated inwardly rectifying potassium channel KCNH2 (Homo sapiens, UniProt Q12809); assay: Inhibition of human ERG
Voltage-gated inwardly rectifying potassium channel KCNH2, sequence (Q12809 whole entry): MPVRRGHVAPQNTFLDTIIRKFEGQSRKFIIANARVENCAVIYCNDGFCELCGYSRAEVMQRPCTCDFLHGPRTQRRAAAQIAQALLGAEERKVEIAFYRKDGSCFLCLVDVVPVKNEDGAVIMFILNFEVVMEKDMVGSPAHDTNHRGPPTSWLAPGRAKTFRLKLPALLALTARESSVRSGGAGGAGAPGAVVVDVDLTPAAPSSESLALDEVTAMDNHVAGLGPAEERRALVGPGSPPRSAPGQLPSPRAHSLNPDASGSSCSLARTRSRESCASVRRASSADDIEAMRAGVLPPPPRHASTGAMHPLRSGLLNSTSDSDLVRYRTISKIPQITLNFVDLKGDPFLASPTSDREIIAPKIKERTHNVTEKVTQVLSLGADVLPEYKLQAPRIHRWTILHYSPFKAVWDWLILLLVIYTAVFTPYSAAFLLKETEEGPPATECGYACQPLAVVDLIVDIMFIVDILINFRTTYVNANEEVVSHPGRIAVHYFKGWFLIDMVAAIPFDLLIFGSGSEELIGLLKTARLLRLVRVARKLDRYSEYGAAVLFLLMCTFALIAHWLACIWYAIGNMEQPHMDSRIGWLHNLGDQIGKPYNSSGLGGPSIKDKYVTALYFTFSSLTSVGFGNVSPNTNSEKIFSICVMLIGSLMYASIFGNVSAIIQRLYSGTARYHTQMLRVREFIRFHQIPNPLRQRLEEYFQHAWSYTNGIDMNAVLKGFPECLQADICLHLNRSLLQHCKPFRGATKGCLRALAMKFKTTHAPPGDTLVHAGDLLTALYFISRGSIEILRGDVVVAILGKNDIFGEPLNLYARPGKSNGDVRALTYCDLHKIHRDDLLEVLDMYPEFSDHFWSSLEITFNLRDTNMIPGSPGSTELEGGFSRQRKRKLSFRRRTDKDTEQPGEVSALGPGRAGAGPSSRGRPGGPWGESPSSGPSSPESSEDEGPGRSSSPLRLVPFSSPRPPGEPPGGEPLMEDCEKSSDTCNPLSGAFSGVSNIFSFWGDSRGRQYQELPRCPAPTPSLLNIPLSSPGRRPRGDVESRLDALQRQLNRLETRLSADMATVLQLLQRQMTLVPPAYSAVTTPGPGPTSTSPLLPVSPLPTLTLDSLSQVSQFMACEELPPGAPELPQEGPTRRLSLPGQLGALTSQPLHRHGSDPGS

Cytochrome P450 2D6 = Cytochrome P450 2D6 (Homo sapiens, UniProt P10635); assay: Inhibition of CYP2D6 in human liver microsomes assessed as dextromethorphan O-demethylation; format: ADME
Cytochrome P450 2D6, sequence (P10635 whole entry): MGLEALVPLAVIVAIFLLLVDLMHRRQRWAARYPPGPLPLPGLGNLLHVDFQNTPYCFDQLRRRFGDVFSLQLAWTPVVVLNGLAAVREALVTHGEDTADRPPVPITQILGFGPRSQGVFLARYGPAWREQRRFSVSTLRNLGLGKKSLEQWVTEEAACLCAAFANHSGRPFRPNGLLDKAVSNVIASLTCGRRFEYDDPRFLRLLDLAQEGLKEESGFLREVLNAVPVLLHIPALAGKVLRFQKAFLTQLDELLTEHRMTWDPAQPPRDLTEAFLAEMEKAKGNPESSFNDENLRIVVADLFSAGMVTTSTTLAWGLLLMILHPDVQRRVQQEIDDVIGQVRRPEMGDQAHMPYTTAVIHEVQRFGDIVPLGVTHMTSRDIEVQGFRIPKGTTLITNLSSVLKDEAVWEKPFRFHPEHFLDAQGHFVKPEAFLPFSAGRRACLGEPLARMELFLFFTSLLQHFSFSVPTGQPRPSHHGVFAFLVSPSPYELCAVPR

Homo sapiens = species: Homo sapiens; assay: Selectivity ratio of IC50 for human SERT to EC50 for human beta-3 adrenergic receptor
Cytochrome P450 3A4 = Cytochrome P450 3A4 (Homo sapiens, UniProt P08684); assay: Inhibition of CYP3A4 in human liver microsomes assessed as testosterone 6beta-hydroxylation; format: ADME
Cytochrome P450 3A4, sequence (P08684 whole entry): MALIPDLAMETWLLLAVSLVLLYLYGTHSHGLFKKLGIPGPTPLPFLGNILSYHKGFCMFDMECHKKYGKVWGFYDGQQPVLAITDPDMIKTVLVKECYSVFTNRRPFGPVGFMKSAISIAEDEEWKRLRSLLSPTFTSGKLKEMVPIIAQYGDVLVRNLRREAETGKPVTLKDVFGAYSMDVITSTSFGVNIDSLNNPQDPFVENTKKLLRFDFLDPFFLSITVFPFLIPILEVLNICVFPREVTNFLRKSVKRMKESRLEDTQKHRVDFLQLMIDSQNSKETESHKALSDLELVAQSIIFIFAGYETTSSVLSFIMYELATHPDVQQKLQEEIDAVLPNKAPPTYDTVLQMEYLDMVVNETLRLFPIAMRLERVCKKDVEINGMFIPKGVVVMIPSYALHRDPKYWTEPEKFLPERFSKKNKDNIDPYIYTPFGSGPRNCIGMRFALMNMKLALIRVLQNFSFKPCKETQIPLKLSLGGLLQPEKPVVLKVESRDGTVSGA

[11] = target: Voltage-dependent L-type calcium channel subunit alpha-1C (Homo sapiens, UniProt Q13936); assay: Displacement of [3H]-diltiazem from human CaV1.2
[12] = as §2; format: ADME, organism-based; conditions: Sprague-Dawley, plasma
Cytochrome P450 2C9 = Cytochrome P450 2C9 (Homo sapiens, UniProt P11712); assay: Inhibition of CYP2C9 in human liver microsomes assessed as diclofenac alpha'-hydroxylation; format: ADME
Cytochrome P450 2C9, sequence (P11712 whole entry): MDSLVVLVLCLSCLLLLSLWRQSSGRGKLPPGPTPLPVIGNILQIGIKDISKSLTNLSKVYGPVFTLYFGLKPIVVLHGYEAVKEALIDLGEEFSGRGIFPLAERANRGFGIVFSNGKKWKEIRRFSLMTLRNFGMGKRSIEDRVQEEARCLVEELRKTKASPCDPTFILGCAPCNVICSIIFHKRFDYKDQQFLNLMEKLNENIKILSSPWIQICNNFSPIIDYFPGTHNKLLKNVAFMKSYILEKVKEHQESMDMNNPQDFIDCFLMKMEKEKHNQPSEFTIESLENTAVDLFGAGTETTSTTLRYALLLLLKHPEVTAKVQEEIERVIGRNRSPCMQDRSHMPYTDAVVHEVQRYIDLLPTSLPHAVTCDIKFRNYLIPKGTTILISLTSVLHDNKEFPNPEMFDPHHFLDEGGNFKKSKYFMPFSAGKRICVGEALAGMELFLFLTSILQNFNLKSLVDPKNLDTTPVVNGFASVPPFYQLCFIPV

[13] = target: Sodium-dependent serotonin transporter (Homo sapiens, UniProt P31645); assay: Inhibition of human SERT expressed in HEK293 cells incubated for 30 mins prior to fluorescent substrate addition measured after 30 mins by fluorescent dye uptake assay; format: cell-based
Sodium-dependent serotonin transporter, sequence (P31645 whole entry): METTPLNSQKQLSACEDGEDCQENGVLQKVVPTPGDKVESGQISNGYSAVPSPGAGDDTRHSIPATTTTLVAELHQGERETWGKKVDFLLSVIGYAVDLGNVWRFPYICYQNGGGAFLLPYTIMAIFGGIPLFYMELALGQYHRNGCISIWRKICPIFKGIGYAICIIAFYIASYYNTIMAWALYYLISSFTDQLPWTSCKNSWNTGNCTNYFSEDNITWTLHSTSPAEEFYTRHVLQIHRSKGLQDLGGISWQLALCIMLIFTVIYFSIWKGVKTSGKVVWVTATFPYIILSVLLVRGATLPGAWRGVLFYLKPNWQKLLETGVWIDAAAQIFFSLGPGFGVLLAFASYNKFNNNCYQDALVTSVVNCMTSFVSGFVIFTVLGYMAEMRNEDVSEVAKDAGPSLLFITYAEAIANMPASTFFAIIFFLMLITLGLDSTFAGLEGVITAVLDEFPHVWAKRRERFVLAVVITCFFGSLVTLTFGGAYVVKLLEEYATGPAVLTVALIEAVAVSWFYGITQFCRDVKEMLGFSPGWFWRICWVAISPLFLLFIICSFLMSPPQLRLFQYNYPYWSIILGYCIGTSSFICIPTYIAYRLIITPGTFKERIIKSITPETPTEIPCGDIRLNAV
Method in brief: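 HEK293 stably expressing human SERT, 20000 cells/well plated overnight at 37 °C, then in HBSS with 20 mM HEPES and 0.1% BSA. Compound added from 100× DMSO stock, 30 min at 37 °C, then fluorescent transporter substrate for 30 more min. Fluorescence read at 440/520 nm, normalized to DMSO (0%) and 10 μM fluoxetine (100%), four-parameter fit for IC50.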

[14] = target: Sodium channel protein type 5 subunit alpha (Homo sapiens, UniProt Q14524); assay: Inhibition of human NaV1.5

Row | Structure (SMILES) | IC50 [1] | Activity [2] | clearance [3] | Fu (Plasma) | half-life [4] | CLint scaled [5] | EC50 [6] | IC50 [7] | Papp [8] | bioavailability [9] | IC50 (Cytochrome P450 2D6) | Ratio IC50/EC50 (Homo sapiens) | IC50 (Cytochrome P450 3A4) | fraction unbound [12] | IC50 (Cytochrome P450 2C9) | IC50 [13] | IC50 [10] | IC50 [11] | IC50 [14]
1 | Nc1nc2c(s1)CC[C@H]2C(=O)Nc1ccc(C[C@@H]2CC[C@H]([C@H](O)c3cccc(F)c3)N2)cc1 | > 20 µM | 94% | – | – | – | – | 40 pM | > 20 µM | – | – | – | – | – | – | – | – | 4 µM | – | –
2 | Nc1nc2c(s1)CC[C@H]2C(=O)Nc1ccc(C[C@@H]2CC[C@H]([C@H](O)c3ccc(F)cc3)N2)cc1 | > 20 µM | 72% | – | – | – | – | 130 pM | > 20 µM | – | – | – | – | – | – | – | – | 5.6 µM | – | –
3 | Cc1nc2c(s1)CC[C@H]2C(=O)Nc1ccc(C[C@@H]2CC[C@H]([C@H](O)c3ccccc3)N2)cc1 | > 20 µM | 96% | 87 mL/min/kg | – | 1 h | 135 mL/min/kg | 480 pM | > 20 µM | 26 ×10⁻⁶ cm/s | 6% | – | – | – | 0.05 | – | – | – | – | –

The next lines start with results.

Row | IC50 [1] | Activity [2] | clearance [3] | Fu (Plasma) | half-life [4] | CLint scaled [5] | EC50 [6] | IC50 [7] | Papp [8] | bioavailability [9] | IC50 (Cytochrome P450 2D6) | Ratio IC50/EC50 (Homo sapiens) | IC50 (Cytochrome P450 3A4) | fraction unbound [12] | IC50 (Cytochrome P450 2C9) | IC50 [13] | Structure (SMILES) | IC50 [10] | IC50 [11] | IC50 [14]
4 | > 20 µM | 101% | 32 mL/min/kg | BLD | 4 h | 57 mL/min/kg | 370 pM | > 20 µM | < 1 ×10⁻⁶ cm/s | 0% | – | – | – | – | – | – | Nc1nc2c(s1)CC[C@H]2C(=O)Nc1ccc(C[C@@H]2CC[C@H]([C@H](O)c3cccnc3)N2)cc1 | – | – | –
5 | > 20 µM | 89% | 25 mL/min/kg | – | 1 h | 62 mL/min/kg | 1150 pM | > 20 µM | 17 ×10⁻⁶ cm/s | 46% | > 100 µM | 77 | 41.8 µM | 0.11 | 67.2 µM | 0.089 µM | Cc1nc2c(s1)CC[C@H]2C(=O)Nc1ccc(C[C@@H]2CC[C@H]([C@H](O)c3cccnc3)N2)cc1 | 12 µM | > 30 µM | > 30 µM
